Assays:
[1] = Metal-centered reduction potential E1/2 for Mn^IIIP/Mn^IIP redox couple; type: physicochemical
[2] = system: human epithelial colorectal adenocarcinoma Caco-2; assay: WST-1-based cytotoxicity assay, Caco-2; type: cell-based; conditions: read-out: IC50 values for MnPs in the absence of ascorbate; Caco-2, 96 h, WST-1, no ascorbate
[3] = system: four tumour cell lines (Caco-2, HCT116, 4T1 and Hela); assay: WST-1-based cytotoxicity assay, statements across the four tumour cell lines; conditions: for cytotoxicity relative to MnTnHex-2-PyP^5+ in the presence of ascorbate: slopes of curves in Figure 5; for effect of low levels on the cell: Figures 5 and 6; for toxicity of MnP in its own right: absence of ascorbate, 30 µM MnP, HCT116, 4T1, Hela
[4] = cited from earlier work; for SOD activity log kcat (O2^·−): cyt c assay, 0.05 M phosphate buffer, pH 7.8, 25 ± 1°C
[5] = system: SOD-deficient E. coli; conditions: cited from earlier work; for efficacy in protecting SOD-deficient E. coli: ortho vs meta
[6] = cited from earlier work
[7] = plastic-backed silica-gel TLC plates, 1:1:8 = KNO3(sat):H2O:CH3CN; cited from earlier work
[8] = system: 4T1 mouse breast carcinoma cells; assay: Clonogenic assay, 4T1; type: cell-based; conditions: 4T1, ascorbate 1 mM or MnTnHex-2-PyP^5+ 15 and 30 µM alone, 24 h
[9] = system: HCT116 human colorectal carcinoma cells; assay: Clonogenic assay, HCT116; type: cell-based; conditions: HCT116, ascorbate 0.5 mM or MnTnHex-2-PyP^5+ 15 and 30 µM alone, 24 h
[10] = system: 4T1 tumour cells; assay: LCMS/MS analysis of MnTnHex-2-PyP^5+ levels in 4T1 cells; type: in vitro ADME, mouse
In short: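 4T1 cells at 1,440,000 per plate in 10 mL DMEM (high glucose, 10% FBS), attached 24 h (~80% confluence), then given 0.5 or 1 mM ascorbate, 5, 15 or 30 µM porphyrin, or combinations, for 24 h. PBS-rinsed, RIPA-lysed on ice, sonicated, spun; lysate porphyrin by LC-MS/MS normalised to Bradford protein. Intracellular concentration calculated assuming 2.19 µL cell volume/mg protein.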

[11] = MnTnHex-2-PyP^5+ levels in tumour and muscle by LCMS/MS; type: in vivo, Balb/c mice
In short: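 Female Balb/c mice (6–8 weeks, ~22 g) bearing subcutaneous flank 4T1 tumours (10^6 cells), treated from ~200 mm3 for 15 days with porphyrin 1 mg/kg twice daily sc, with or without sodium ascorbate 2 g/kg twice daily ip given 1 h later. Tumour and opposite-leg muscle homogenised, deproteinised with 1% acetic acid in methanol, dried, reconstituted; porphyrin by LC-MS/MS, µM in homogenate.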

[12] = n-octanol-water partition coefficient, log Pow; type: physicochemical
[13] = system: Caco-2 cells; assay: Identification of species involved in cytotoxicity; type: cell-based, human
In short: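 Caco-2 cells at 10,000/well in alpha-MEM with 10% FBS; after 24 h at 37°C, 5% CO2, exposed to 30 µM Mn porphyrin, 3.3 mM ascorbate or both, with or without 1,500 units/mL catalase or 5 mM mannitol, for 96 h. Cells PBS-washed, WST-1 added for 2 h at 37°C, A450/595 read, % viability versus no-drug cells after cell-free blank subtraction.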

[14] = Rate constant for the oxidation of Mn^IIP with oxygen; conditions: estimated from Mn^IITM-4-PyP^4+ value and structure-activity relationship

CC[n+]1ccccc1-c1c2nc(c(-c3cccc[n+]3CC)c3ccc([n-]3)c(-c3cccc[n+]3CC)c3nc(c(-c4cccc[n+]4CC)c4ccc1[n-]4)C=C3)C=C2.[Mn+3] [MnTE-2-PyP^5+, Mn(III) meso-tetrakis(N-ethylpyridinium-2-yl)porphyrin]
E1/2 difference relative to MnTnHex-2-PyP^5+ (less positive / more negative) [1]: ~ 100 mV
IC50 [2]: 470 µM
cytotoxicity relative to MnTnHex-2-PyP^5+ in the presence of ascorbate ([3]; 4T1, Hela): more cytotoxic
cytotoxicity relative to MnTnHex-2-PyP^5+ in the presence of ascorbate ([3]; HCT116, Caco-2): equally
effect of low levels on the cell [3]: beneficial
fold more potent SOD mimic than meta MnTE-3-PyP^5+ [4]: 10 fold
SOD activity log kcat (O2^·−) [4]: 7.76
efficacy in protecting SOD-deficient E. coli [5]: equally efficacious

CC[n+]1cccc(-c2c3nc(c(-c4ccc[n+](CC)c4)c4ccc([n-]4)c(-c4ccc[n+](CC)c4)c4nc(c(-c5ccc[n+](CC)c5)c5ccc2[n-]5)C=C4)C=C3)c1.[Mn+3] [MnTE-3-PyP^5+, Mn(III) meso-tetrakis(N-ethylpyridinium-3-yl)porphyrin, reference compound]
fold more lipophilic than ortho MnTE-2-PyP^5+ [6]: 10 fold
fold more accumulation within E. coli cell than MnTE-2-PyP^5+ [5]: 10 fold
efficacy in protecting SOD-deficient E. coli [5]: equally efficacious

C[n+]1ccc(-c2c3nc(c(-c4cc[n+](C)cc4)c4ccc([n-]4)c(-c4cc[n+](C)cc4)c4nc(c(-c5cc[n+](C)cc5)c5ccc2[n-]5)C=C4)C=C3)cc1.[Mn+3] [MnTM-4-PyP^5+, Mn(III) meso-tetrakis(N-methylpyridinium-4-yl)porphyrin, reference compound]
SOD activity log kcat (O2^·−) [4]: 6.58
Lipophilicity Rf [7]: 0.064

CCCCCC[n+]1ccccc1-c1c2nc(c(-c3cccc[n+]3CCCCCC)c3ccc([n-]3)c(-c3cccc[n+]3CCCCCC)c3nc(c(-c4cccc[n+]4CCCCCC)c4ccc1[n-]4)C=C3)C=C2.[Mn+3] [MnTnHex-2-PyP^5+, Mn(III) meso-tetrakis(N-n-hexylpyridinium-2-yl)porphyrin]
IC50 [2]: 170 µM
toxicity of MnP in its own right [3]: exerted toxicity
ability to produce colonies, single agent [8]: did not affect
ability to produce colonies, single agent [9]: did not affect
MnP concentration in the cells relative to the medium ([10]; 30 µM MnP in medium): ~ 4 times
more MnP found within cells with MnP/ascorbate compared to MnP alone ([10]; 4T1 cells, depending on concentrations of ascorbate and porphyrin): ≤ 29%
enhancement of MnP accumulation by ascorbate in muscle ([11]; MnP/ascorbate vs MnP treated mice, muscle): 54%
enhancement of MnP accumulation by ascorbate in tumour ([11]; MnP/ascorbate vs MnP treated mice, tumour): 33%
accumulation in tumour relative to muscle from the opposite leg ([11]; MnTnHex-2-PyP^5+ 1 mg/kg twice daily sc, tissue homogenates): higher accumulation in tumour
SOD activity log kcat (O2^·−) [4]: 7.48

CCCCCC[n+]1cccc(-c2c3nc(c(-c4ccc[n+](CCCCCC)c4)c4ccc([n-]4)c(-c4ccc[n+](CCCCCC)c4)c4nc(c(-c5ccc[n+](CCCCCC)c5)c5ccc2[n-]5)C=C4)C=C3)c1.[Mn+3] [MnTnHex-3-PyP^5+, Mn(III) meso-tetrakis(N-n-hexylpyridinium-3-yl)porphyrin]
E1/2 difference relative to MnTE-2-PyP^5+ (more negative) [1]: ~150 mV
E1/2 difference relative to MnTnHex-2-PyP^5+ (less positive / more negative) [1]: ~ 250 mV
fold more lipophilic than MnTnHex-2-PyP^5+ [12]: ~ 10 fold
IC50 [2]: 140 µM
toxicity of MnP in its own right [3]: not significantly toxic
effect of low levels on the cell [3]: beneficial
toxicity of MnP by itself to Caco-2 cells ([13]; Caco-2, 30 µM MnP, no ascorbate, Figure 9): less toxic
effect of mannitol on cytotoxicity ([13]; Caco-2, 5 mM mannitol, 4 days): blocked significantly
SOD activity log kcat (O2^·−) [4]: 6.64
accumulation within E. coli cell relative to MnTnHex-2-PyP^5+ ([5]; absence of exogenous reductant): several-fold more

CC[n+]1ccccc1-c1c2nc(c(-c3cccc[n+]3CC)c3ccc([n-]3)c(-c3cccc[n+]3CC)c3nc(c(-c4cccc[n+]4CC)c4ccc1[n-]4)C=C3)C=C2.[Mn+2] [Mn^IITE-2-PyP^4+]
rate constant for the reaction with O2 [14]: 80000 M⁻¹ s⁻¹
